Test results from ChEMBL document CHEMBL4689842, “EUbOPEN Chemogenomics Library wave 1” (2021).

Test system: HEK-293T
Experiment: Multiplex assay against HEK293T;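 for Population Tubulin-Different-Phenotype (%): share of the cells with healthy nuclei that show this phenotype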
Assay type: toxicity, cell-based
Conditions: human
In short: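 Imaging took place on a CQ1 microscope at 37°C and 5% CO2 once compound had been added to live cells stained at seeding with Hoechst33342, BioTracker Green Microtubule Cytoskeleton Dye, MitoTracker Red and Annexin V Alexa Fluor 680. CellPathfinder machine-learning gating classed cells as Hoechst high-intensity objects or normal cells, classed normal cells as having healthy, pyknosed or fragmented nuclei, and classed pyknosed cells as mitotic or apoptotic. Tubulin, mitochondrial-mass and membrane-permeability phenotypes are per cents of the healthy-nucleus cells.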

[1] = 12 h, 1 µM, compound concentration 1 uM, replicate 1
[2] = 12 h, 1 µM, compound concentration 1 uM, replicate 2
[3] = 12 h, 10 µM, compound concentration 10 uM, replicate 1
[4] = 12 h, 10 µM, compound concentration 10 uM, replicate 2
[5] = 24 h, 1 µM, compound concentration 1 uM, replicate 1
[6] = 24 h, 1 µM, compound concentration 1 uM, replicate 2
[7] = 24 h, 10 µM, compound concentration 10 uM, replicate 1
[8] = 24 h, 10 µM, compound concentration 10 uM, replicate 2
[9] = 48 h, 1 µM, compound concentration 1 uM, replicate 1
[10] = 48 h, 1 µM, compound concentration 1 uM, replicate 2
[11] = 48 h, 10 µM, compound concentration 10 uM, replicate 1
[12] = 48 h, 10 µM, compound concentration 10 uM, replicate 2

## CCOc1cc2ncc(C#N)c(Nc3ccc(OCc4cccc(F)c4)c(Cl)c3)c2cc1NC(=O)/C=C/CN(C)C [HKI-357]
[1]
  Population Apoptotic (%): 18%
  Population Fragmented Nuclei (%): 19%
  Population Healthy Nuclei (%): 59%
  Population Hoechst High Intensity Objects (%): 13%
  Population Membrane Permeable-Phenotype (%): 4%
  Population Mitochondria Different-Phenotype (%): 8%
  Population Mitotic Cells (%): 81%
  Population Normal (%): 86%
  Population Pyknosed Nuclei (%): 21%
  Population Tubulin-Different-Phenotype (%): 4%
  Total Cell Count: 555
[2]
  Population Apoptotic (%): 10%
  Population Fragmented Nuclei (%): 7%
  Population Healthy Nuclei (%): 87%
  Population Hoechst High Intensity Objects (%): 1%
  Population Membrane Permeable-Phenotype (%): 1%
  Population Mitochondria Different-Phenotype (%): 10%
  Population Mitotic Cells (%): 89%
  Population Normal (%): 98%
  Population Pyknosed Nuclei (%): 5%
  Population Tubulin-Different-Phenotype (%): 7%
  Total Cell Count: 1619
[3]
  Population Apoptotic (%): 31%
  Population Fragmented Nuclei (%): 13%
  Population Healthy Nuclei (%): 50%
  Population Hoechst High Intensity Objects (%): 10%
  Population Membrane Permeable-Phenotype (%): 19%
  Population Mitochondria Different-Phenotype (%): 16%
  Population Mitotic Cells (%): 68%
  Population Normal (%): 89%
  Population Pyknosed Nuclei (%): 35%
  Population Tubulin-Different-Phenotype (%): 61%
  Total Cell Count: 591
[4]
  Population Apoptotic (%): 14%
  Population Fragmented Nuclei (%): 3%
  Population Healthy Nuclei (%): 83%
  Population Hoechst High Intensity Objects (%): 2%
  Population Membrane Permeable-Phenotype (%): 11%
  Population Mitochondria Different-Phenotype (%): 23%
  Population Mitotic Cells (%): 85%
  Population Normal (%): 97%
  Population Pyknosed Nuclei (%): 12%
  Population Tubulin-Different-Phenotype (%): 78%
  Total Cell Count: 1328
[5]
  Population Apoptotic (%): 31%
  Population Fragmented Nuclei (%): 14%
  Population Healthy Nuclei (%): 74%
  Population Hoechst High Intensity Objects (%): 8%
  Population Membrane Permeable-Phenotype (%): 7%
  Population Mitochondria Different-Phenotype (%): 5%
  Population Mitotic Cells (%): 68%
  Population Normal (%): 91%
  Population Pyknosed Nuclei (%): 11%
  Population Tubulin-Different-Phenotype (%): 9%
  Total Cell Count: 612
[6]
  Population Apoptotic (%): 4%
  Population Fragmented Nuclei (%): 26%
  Population Healthy Nuclei (%): 71%
  Population Hoechst High Intensity Objects (%): 2%
  Population Membrane Permeable-Phenotype (%): 4%
  Population Mitochondria Different-Phenotype (%): 2%
  Population Mitotic Cells (%): 96%
  Population Normal (%): 97%
  Population Pyknosed Nuclei (%): 1%
  Population Tubulin-Different-Phenotype (%): 8%
  Total Cell Count: 2811
[7]
  Population Apoptotic (%): 28%
  Population Fragmented Nuclei (%): 12%
  Population Healthy Nuclei (%): 59%
  Population Hoechst High Intensity Objects (%): 8%
  Population Membrane Permeable-Phenotype (%): 10%
  Population Mitochondria Different-Phenotype (%): 17%
  Population Mitotic Cells (%): 71%
  Population Normal (%): 91%
  Population Pyknosed Nuclei (%): 28%
  Population Tubulin-Different-Phenotype (%): 72%
  Total Cell Count: 592
[8]
  Population Apoptotic (%): 11%
  Population Fragmented Nuclei (%): 11%
  Population Healthy Nuclei (%): 81%
  Population Hoechst High Intensity Objects (%): 3%
  Population Membrane Permeable-Phenotype (%): 12%
  Population Mitochondria Different-Phenotype (%): 9%
  Population Mitotic Cells (%): 88%
  Population Normal (%): 96%
  Population Pyknosed Nuclei (%): 6%
  Population Tubulin-Different-Phenotype (%): 70%
  Total Cell Count: 1894

## CCc1cc2c(cc1CC)CC(NC[C@H](O)c1ccc(O)c3[nH]c(=O)ccc13)C2 [INDACATEROL]
[1]
  Population Apoptotic (%): 48%
  Population Fragmented Nuclei (%): 10%
  Population Healthy Nuclei (%): 47%
  Population Hoechst High Intensity Objects (%): 16%
  Population Membrane Permeable-Phenotype (%): 4%
  Population Mitochondria Different-Phenotype (%): 74%
  Population Mitotic Cells (%): 51%
  Population Normal (%): 83%
  Population Pyknosed Nuclei (%): 42%
  Population Tubulin-Different-Phenotype (%): 53%
  Total Cell Count: 240
[2]
  Population Apoptotic (%): 6%
  Population Fragmented Nuclei (%): 8%
  Population Healthy Nuclei (%): 36%
  Population Hoechst High Intensity Objects (%): 3%
  Population Membrane Permeable-Phenotype (%): 10%
  Population Mitochondria Different-Phenotype (%): 50%
  Population Mitotic Cells (%): 93%
  Population Normal (%): 96%
  Population Pyknosed Nuclei (%): 55%
  Population Tubulin-Different-Phenotype (%): 51%
  Total Cell Count: 228
[3]
  Population Apoptotic (%): 93%
  Population Fragmented Nuclei (%): 19%
  Population Healthy Nuclei (%): 12%
  Population Hoechst High Intensity Objects (%): 30%
  Population Membrane Permeable-Phenotype (%): 0%
  Population Mitochondria Different-Phenotype (%): 61%
  Population Mitotic Cells (%): 6%
  Population Normal (%): 69%
  Population Pyknosed Nuclei (%): 67%
  Population Tubulin-Different-Phenotype (%): 61%
  Total Cell Count: 204
[4]
  Population Apoptotic (%): 82%
  Population Fragmented Nuclei (%): 8%
  Population Healthy Nuclei (%): 17%
  Population Hoechst High Intensity Objects (%): 12%
  Population Membrane Permeable-Phenotype (%): 3%
  Population Mitochondria Different-Phenotype (%): 90%
  Population Mitotic Cells (%): 17%
  Population Normal (%): 87%
  Population Pyknosed Nuclei (%): 74%
  Population Tubulin-Different-Phenotype (%): 87%
  Total Cell Count: 215
[5]
  Population Apoptotic (%): 48%
  Population Fragmented Nuclei (%): 10%
  Population Healthy Nuclei (%): 57%
  Population Hoechst High Intensity Objects (%): 16%
  Population Membrane Permeable-Phenotype (%): 4%
  Population Mitochondria Different-Phenotype (%): 70%
  Population Mitotic Cells (%): 52%
  Population Normal (%): 83%
  Population Pyknosed Nuclei (%): 32%
  Population Tubulin-Different-Phenotype (%): 43%
  Total Cell Count: 279
[6]
  Population Apoptotic (%): 22%
  Population Fragmented Nuclei (%): 7%
  Population Healthy Nuclei (%): 55%
  Population Hoechst High Intensity Objects (%): 2%
  Population Membrane Permeable-Phenotype (%): 3%
  Population Mitochondria Different-Phenotype (%): 42%
  Population Mitotic Cells (%): 77%
  Population Normal (%): 97%
  Population Pyknosed Nuclei (%): 37%
  Population Tubulin-Different-Phenotype (%): 55%
  Total Cell Count: 282
[7]
  Population Apoptotic (%): 98%
  Population Fragmented Nuclei (%): 22%
  Population Healthy Nuclei (%): 11%
  Population Hoechst High Intensity Objects (%): 33%
  Population Membrane Permeable-Phenotype (%): 6%
  Population Mitochondria Different-Phenotype (%): 50%
  Population Mitotic Cells (%): 1%
  Population Normal (%): 66%
  Population Pyknosed Nuclei (%): 65%
  Population Tubulin-Different-Phenotype (%): 50%
  Total Cell Count: 213
[8]
  Population Apoptotic (%): 95%
  Population Fragmented Nuclei (%): 5%
  Population Healthy Nuclei (%): 20%
  Population Hoechst High Intensity Objects (%): 15%
  Population Membrane Permeable-Phenotype (%): 2%
  Population Mitochondria Different-Phenotype (%): 97%
  Population Mitotic Cells (%): 4%
  Population Normal (%): 84%
  Population Pyknosed Nuclei (%): 74%
  Population Tubulin-Different-Phenotype (%): 89%
  Total Cell Count: 219
[9]
  Population Apoptotic (%): 43%
  Population Fragmented Nuclei (%): 12%
  Population Healthy Nuclei (%): 72%
  Population Hoechst High Intensity Objects (%): 9%
  Population Membrane Permeable-Phenotype (%): 0%
  Population Mitochondria Different-Phenotype (%): 45%
  Population Mitotic Cells (%): 56%
  Population Normal (%): 90%
  Population Pyknosed Nuclei (%): 14%
  Population Tubulin-Different-Phenotype (%): 33%
  Total Cell Count: 393
[10]
  Population Apoptotic (%): 22%
  Population Fragmented Nuclei (%): 7%
  Population Healthy Nuclei (%): 73%
  Population Hoechst High Intensity Objects (%): 7%
  Population Membrane Permeable-Phenotype (%): 5%
  Population Mitochondria Different-Phenotype (%): 17%
  Population Mitotic Cells (%): 77%
  Population Normal (%): 92%
  Population Pyknosed Nuclei (%): 18%
  Population Tubulin-Different-Phenotype (%): 49%
  Total Cell Count: 448
[11]
  Population Apoptotic (%): 91%
  Population Fragmented Nuclei (%): 29%
  Population Healthy Nuclei (%): 2%
  Population Hoechst High Intensity Objects (%): 35%
  Population Membrane Permeable-Phenotype (%): 25%
  Population Mitochondria Different-Phenotype (%): 25%
  Population Mitotic Cells (%): 8%
  Population Normal (%): 64%
  Population Pyknosed Nuclei (%): 67%
  Population Tubulin-Different-Phenotype (%): 0%
  Total Cell Count: 209
[12]
  Population Apoptotic (%): 98%
  Population Fragmented Nuclei (%): 9%
  Population Healthy Nuclei (%): 17%
  Population Hoechst High Intensity Objects (%): 17%
  Population Membrane Permeable-Phenotype (%): 6%
  Population Mitochondria Different-Phenotype (%): 96%
  Population Mitotic Cells (%): 1%
  Population Normal (%): 82%
  Population Pyknosed Nuclei (%): 73%
  Population Tubulin-Different-Phenotype (%): 96%
  Total Cell Count: 214
